Screening results deposited in PubChem by Johns Hopkins Ion Channel Center.
Only some compounds are listed: those with a hit (about 3.7% of all), similar ones and a draw of the others.
KCNQ1 inh = blocks the human KCNQ1 potassium channel; AID 2642; 310,000 tested, 1.3% active; B-score at 10 µM; CHO-K1 KCNQ1, FluxOR thallium flux fluorescence; stronger effect = higher value;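 active = compounds whose thallium flux B-score, printed positive for inhibition, exceeds three library SD while starting fluorescence stays within three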;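 note: channel opened by potassium depolarization with thallium stimulus after 20 min compound exposure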
KCNK3 block = human KCNK3 channel inhibition, primary screen | 340,000 tested, 0.84% active | AID 602410 | O14649 | B-score at 10 µM | CHO-KCNK3 thallium flux, FluxOR fluorescence; stronger effect = lower value;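 active = B-score under library mean minus 4 SD, starting fluorescence ratio at most library mean plus 5 SD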;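 note: more negative B-score means stronger inhibition of thallium flux through KCNK3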
hERG rescue = compounds protecting human hERG from proarrhythmic drug block | 310,000 tested, 0.51% active | activation (rescue from dofetilide block), less the hit threshold, % at 10 µM | Q12809 | CHO-hERG, FluxOR thallium flux, dofetilide IC70 present | AID 1511;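 active = activation above the mean of controls blocked by dofetilide plus 5 SD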;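 note: thallium influx through hERG after potassium depolarization seen as dye fluorescence rise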
KCNQ1 pot = potentiates or activates the human KCNQ1 potassium channel | P51787 | CHO-K1 KCNQ1, thallium flux FluxOR fluorescence; stronger effect = higher value | B-score at 10 µM | 310,000 tested, 0.35% active | AID 2648;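 active = fluorescence ratio B-score, a plate-corrected score, at least three library SD, with initial intensity B-score within 5 SD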
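System: CHO-K1 cells stably expressing KCNQ1 / Medium: assay buffer for compound exposure, DMSO matched across wells / Reagent: thallium- and potassium-containing depolarizing buffer / Compound: one concentration, matched DMSO / Incubation: 20 min compound pretreatment at room temperature / Measured by: kinetic FluxOR fluorescence, 10 s baseline plus 110 s post-stimulus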
KCNK9 inh = blocks the human KCNK9 two-pore domain potassium channel; HEK293 KCNK9, FluxOR thallium flux fluorescence; stronger effect = lower value; Q9NPC2; B-score at 10 µM; 310,000 tested, 1.2% active;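 active = ratio B-score over 3 SD below the library mean, with starting fluorescence within 5 SD of its mean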;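 note: negative B-score means less thallium flux so channel inhibition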
Target sequence (Q9NPC2 whole entry, looked up, the tested form may be a part): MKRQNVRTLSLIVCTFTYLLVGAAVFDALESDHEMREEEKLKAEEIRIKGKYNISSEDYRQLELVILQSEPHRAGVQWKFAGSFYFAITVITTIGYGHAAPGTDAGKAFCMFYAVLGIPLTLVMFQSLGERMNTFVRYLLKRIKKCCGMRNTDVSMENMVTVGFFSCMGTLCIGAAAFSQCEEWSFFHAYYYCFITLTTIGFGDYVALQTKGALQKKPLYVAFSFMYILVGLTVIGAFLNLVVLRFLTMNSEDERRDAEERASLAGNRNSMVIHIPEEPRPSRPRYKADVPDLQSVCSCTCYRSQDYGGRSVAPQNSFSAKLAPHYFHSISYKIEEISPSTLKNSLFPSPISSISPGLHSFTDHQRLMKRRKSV
Kir21 block = Kir2.1 (mouse) channel inhibition | P35561 | AID 1672 | B-score at 10 µM | HEK293-Kir2.1, FluxOR thallium flux fluorescence; stronger effect = lower value | 310,000 tested, 0.85% active;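 active = fluorescence ratio B-score at or below minus 3 SD of library scores, with starting-brightness B-score within 2 SD, cut at about -4.2 in these data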;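 note: channel flux triggered by added potassium and thallium sulfate stimulus; B-score of peak minus minimum fluorescence over baseline after thallium stimulus; more negative B-score means stronger Kir2.1 block with less thallium influx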
KCNK9 block conf = human KCNK9 inhibitor confirmation. shares compounds with KCNK9 inh. HEK293 KCNK9 cells, FluxOR thallium flux fluorescence. inhibition, % at 10 µM. 4,900 tested, 43% active;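 active = thallium signal inhibited by more than 5 SD of the compound-free buffer control wells, on both duplicate plates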
Kir21 sel = mouse Kir2.1 off-target activity of KCNK9 modulators. 4,900 tested, 4% active. Kir2.1 cells, FluxOR thallium flux fluorescence. inhibition, % at 10 µM. shares compounds with KCNK9 inh;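 active = thallium signal drop more than 5 SD beyond the mean of the no-compound control wells, seen in both duplicate plates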;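 note: signal is fluorescence rise after thallium addition divided by baseline fluorescence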
HEK293 Tl ctr = second counter-screen for KCNK9 modulators: effect in non-induced cells; 4,900 tested, 40% active; AID 492997; inhibition, % at 10 µM; shares compounds with KCNK9 inh; non-induced KCNK9-HEK293, FluxOR thallium flux;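 active = thallium signal drop beyond 5 SD of the untreated control mean, on both duplicate plates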
KCNK3 inh conf = human KCNK3 channel inhibition, confirmation assay. 2,400 tested, 99% active. ratio percent of control, % at 10 µM. CHO-KCNK3 thallium flux, FluxOR fluorescence; 0% buffer, 100% carvedilol maximal block. shares compounds with KCNK3 block;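 active = ratio percent of control, averaged over triplicates, above buffer control mean plus 5 SD, cut at about 64% in these data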;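 note: ratio is the fluorescence rise from min to max over baseline after thallium stimulus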
KCNK3 noninduced = KCNK3 inhibitor counter-screen hit in non-induced cells; shares compounds with KCNK3 block; non-induced KCNK3 parental cells, FluxOR thallium flux; stronger effect = lower value; thallium flux ratio (lower = more inhibition) at 10 µM; 2,400 tested, 40% active; AID 651747;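 active = thallium flux ratio, averaged over three wells, more than 5 SD below the buffer control mean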;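 note: host cells are CHO cells without KCNK3 induction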
Numbers stand for hits; – = inactive; · = not tested or not shown.

SMILES	KCNQ1 inh	KCNK3 block	hERG rescue	KCNQ1 pot	KCNK9 inh	Kir21 block	KCNK9 block conf	Kir21 sel	HEK293 Tl ctr	KCNK3 inh conf	KCNK3 noninduced
O=C(Nc1cccc(-c2nnc(-c3ccco3)o2)c1)C(c1ccccc1)c1ccccc1	10	-12.8	–	–	-19.8	–	71.5%	–	30.0%	135.0	0.106
Cc1cccc(N2CCN(C(=O)c3cc(COc4ccc(F)c(F)c4)on3)CC2)n1	–	–	–	–	–	–	·	·	·	·	·
CSc1ccc(S(=O)(=O)NCC(=O)OCC(=O)N(Cc2ccccc2)C(C)C)cc1[N+](=O)[O-]	–	–	–	–	–	–	·	·	·	·	·
CSc1cccc(NC(=S)N2CCC(c3ccccc3)C2)c1 (stereo unspecified)	–	–	–	–	–	–	–	–	–	·	·
O=C(Nc1cccc(-c2cn3cccnc3n2)c1)c1ccc(Br)o1	–	-9.6	–	–	-8.7	–	40%	–	–	95	–
O=C(Nc1cccc(-c2cc3ccccc3oc2=O)c1)c1ccc(Br)o1	–	-10.7	–	–	-8.67	–	33.5%	–	–	121.3	0.15
O=C(NNC(=O)c1ccccc1O)c1ccc(Cl)c(S(=O)(=O)N2CCc3ccccc32)c1	14	-14	–	–	-9.7	–	32%	–	–	116	0.14
Cc1cc(NC(=O)COC(=O)c2nccnc2N)n(-c2ccccc2)n1	–	–	–	–	–	–	·	·	·	·	·
CN(c1ccccc1)S(=O)(=O)c1cccc(NC(=O)CN2CCCc3ccccc32)c1	–	-9.8	–	–	-11	–	50%	–	24%	113	–
Cc1[nH]c2ccc(F)cc2c1CCN(Cc1cccnc1)C(=S)Nc1ccc(F)cc1	–	-9.47	–	–	-9.63	–	–	–	26.5%	103.3	–
Cc1ccc(S(=O)(=O)N(C)c2ccc(C(=O)N3CCc4ccccc4C3)cc2)cc1	–	–	–	–	–	–	–	–	–	·	·
CC1(C)CC(=O)C2=C(C1)N1C(=C(C#N)C2c2ccccc2Cl)N=C(N)c2ccccc21 (stereo unspecified)	–	-12.8	–	–	-14.9	–	41.5%	–	44.0%	90.0	–
CCCCCCCCn1c2c(c(=N)c3ccccc31)CCC2	11	–	–	–	-16	-15	51%	83%	–	140	0.14
COCCn1c(SCC(=O)Nc2cccnc2Cl)nc2ccccc21	·	–	·	·	·	·	·	·	·	·	·
CCc1cc2cccc(C)c2nc1SCC(=O)NC1CCCC1	–	-11	–	–	-9	–	52%	–	26%	104	–
CCCCC(=O)Nc1cccc(-c2csc(-c3ccccc3)n2)c1	9	-10.2	–	–	-10.5	–	50.0%	–	30.0%	125.0	0.154
COc1cccc(C(=O)C2CCCN(Cc3cccc(-n4nc(C)cc4C)c3)C2)c1 (stereo unspecified)	–	–	–	–	–	–	–	–	–	·	·
O=c1c(CN2CCN(c3cccc(Cl)c3)CC2)coc2c(Cl)cc(Cl)cc12	–	–	–	–	–	–	–	–	–	·	·
COc1ccc(Nc2nc(-c3cccc([N+](=O)[O-])c3)nc3ccccc23)c(OC)c1	–	–	–	–	–	–	·	·	·	·	·
Cc1cc(C)c2cc(CN(CC3CCCO3)C(=S)NCc3ccco3)c(=O)[nH]c2c1 (stereo unspecified)	–	-9.78	–	–	-9.46	–	29.0%	–	33.0%	112.7	–
Fc1ccccc1N1CCN(Cc2cc(-c3ccccc3)on2)CC1	–	–	–	–	–	–	–	–	–	·	·
Cc1ccc(C(=O)Nc2ccc(N3CCOCC3)nc2)cc1	–	–	–	–	–	–	·	·	·	·	·
CC(C)Oc1ccccc1C1Nc2ccccc2C(=O)N1c1ccc2c(c1)OCCO2 (stereo unspecified)	–	-10	–	–	-13	–	67%	–	28%	100	0.16
CCOC(=O)c1ccc(NC(=O)COc2ccccc2CNCCc2ccccc2)cc1	11	-11.9	–	–	-8.15	–	30.0%	–	–	103.7	–
COC(=O)c1cc(OC)c(OC)cc1NC(=S)N1CCN(C/C=C/c2ccccc2)CC1	–	–	–	–	–	–	–	–	–	·	·
SMILES	KCNQ1 inh	KCNK3 block	hERG rescue	KCNQ1 pot	KCNK9 inh	Kir21 block	KCNK9 block conf	Kir21 sel	HEK293 Tl ctr	KCNK3 inh conf	KCNK3 noninduced
CCn1c(C(=O)N2CCC(C(=O)NCCCSC3CCCCC3)CC2)cc2sccc21	–	-9.3	–	–	–	–	–	–	–	92	–
CC1(C)CC(N(Cc2ccc(F)cc2)C(=O)c2ccc(F)cc2)CCO1 (stereo unspecified)	–	–	–	–	–	–	·	·	·	·	·
CCSc1nc2ccccc2n1CCOc1ccccc1	–	-10.9	–	–	-12.4	–	28.5%	–	29.5%	120.3	–
COc1ccc(Cl)cc1NC(=O)COC(=O)Cc1cc(OC)c(OC)c(OC)c1	·	–	·	·	·	·	·	·	·	·	·
CCN(CC)S(=O)(=O)c1cccc(-c2nnc(SCCOc3ccccc3C)o2)c1	–	–	–	–	–	–	–	–	–	·	·
FC(F)(F)c1cc(NC2CCCCC2)ccn1	–	–	–	–	–	–	·	·	·	·	·
Cc1cn(C2OC(COC(=O)c3ccccc3)C(OC(=O)c3ccccc3)C2OC(=O)c2ccccc2)c(=O)[nH]c1=O (stereo unspecified)	–	-11	–	–	-10	–	38%	–	34%	103	0.16
Cc1cc(N/N=C/c2ccc(Cl)cc2Cl)nc(NCc2ccccc2)n1	–	–	–	–	–	–	–	–	–	·	·
CN(C)C(CNC(=O)c1cc(-c2ccco2)nc2ccccc12)c1ccccc1 (stereo unspecified)	·	–	·	·	·	·	·	·	·	·	·
CCOC(=O)C1CCN(Cc2cc(=O)oc3cc(C)c(Cl)cc23)CC1	–	–	–	–	–	–	–	–	–	·	·
CC(C)OC(=O)COc1ccc(-c2ccccc2)cc1	–	-11	–	–	-9.2	–	–	–	–	97	–
CC1=NN(C(=O)CSCc2ccccc2)C(O)(c2ccc(Cl)cc2)C1 (stereo unspecified)	–	-13	–	–	-13	–	62%	–	34%	98	–
CCSc1nc(C(F)(F)F)cc(=O)n1-c1ccccc1	–	–	–	–	–	–	·	·	·	·	·
